ChEMBL document CHEMBL1921722, “In vitro and in vivo evaluation of select kahalalide F analogs with antitumor and antifungal activities” (Bioorg Med Chem, 2011)
Calls of active or inactive are those of the source. No cut-off for these calls is given here.

Experiments:
SF-539 [1] = assay: Cytotoxicity against human SF539 cells assessed as cell growth at 8 uM by sulforhodamine B assay relative to control; assay type: functional; settings: read-out: Activity
SW-620 [2] = assay: Cytotoxicity against human SW620 cells assessed as cell growth at 80 nM by sulforhodamine B assay relative to control; assay type: functional; settings: read-out: Activity
RPMI-8226 = assay: Cytotoxicity against human RPMI8226 cells assessed as cell growth at 8 uM by sulforhodamine B assay relative to control; assay type: functional; settings: read-out: Activity
UO-31 = assay: Cytotoxicity against human UO31 cells assessed as cell growth at 80 uM by sulforhodamine B assay relative to control; assay type: functional; settings: read-out: Activity
MCF7 [3] = assay: Cytotoxicity against human MCF7 cells assessed as cell growth at 80 nM by sulforhodamine B assay relative to control; assay type: functional; settings: read-out: Activity
EKVX [4] = assay: Cytotoxicity against human EKVX cells assessed as cell growth at 8 uM by sulforhodamine B assay relative to control; assay type: functional; settings: read-out: Activity
A549 = assay: Cytotoxicity against human A549 cells by sulforhodamine B assay; assay type: functional
Procedure, shortened: (§1)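 Run at NCI in the DTP 60-cell-line human tumor panel by standard procedure. Compounds were first screened at a single concentration, then tested at five tenfold-spaced concentrations. GI50 is the concentration reducing treated-cell growth to half that of untreated controls; TGI is the concentration completely halting growth.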

TK-10 [5] = assay: Cytotoxicity against human TK10 cells assessed as cell growth at 8 nM by sulforhodamine B assay relative to control; assay type: functional; settings: read-out: Activity
Malme-3M = assay: Cytotoxicity against human MALME-3M cells assessed as cell growth at 8 nM by sulforhodamine B assay relative to control; assay type: functional; settings: read-out: Activity
NCI-H322M [6] = assay: Cytotoxicity against human NCI-H322M cells assessed as cell growth at 80 nM by sulforhodamine B assay relative to control; assay type: functional; settings: read-out: Activity
HCT-116 = assay: Cytotoxicity against human HCT116 cells assessed as cell growth at 8 nM by sulforhodamine B assay relative to control; assay type: functional; settings: read-out: Activity
OVCAR-8 = assay: Cytotoxicity against human OVCAR8 cells assessed as cell growth at 800 nM by sulforhodamine B assay relative to control; assay type: functional; settings: read-out: Activity
NCI-H226 = assay: Cytotoxicity against human NCI-H226 cells assessed as cell growth at 80 nM by sulforhodamine B assay relative to control; assay type: functional; settings: read-out: Activity
MOLT-4 = assay: Cytotoxicity against human MOLT4 cells by sulforhodamine B assay; assay type: functional
Procedure, shortened: (§2)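 NCI Developmental Therapeutics Program 60-cell-line human tumor panel screen, run at NCI. A single-concentration pre-screen was followed by a five-concentration dose-response in 10-fold steps. GI50 is the concentration that reduces growth of treated cells to half that of untreated control cells. TGI is the concentration that completely halts growth.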

SNB-75 = assay: Cytotoxicity against human SNB75 cells assessed as cell growth at 8 nM by sulforhodamine B assay relative to control; assay type: functional; settings: read-out: Activity
SF-268 = assay: Cytotoxicity against human SF268 cells by sulforhodamine B assay; assay type: functional
IGROV-1 [7] = assay: Cytotoxicity against human IGROV1 cells assessed as cell growth at 8 uM by sulforhodamine B assay relative to control; assay type: functional; settings: read-out: Activity
HL-60(TB) = assay: Cytotoxicity against human HL-60(TB) cells assessed as cell growth at 800 nM by sulforhodamine B assay relative to control; assay type: functional; settings: read-out: Activity
A498 = assay: Cytotoxicity against human A498 cells assessed as cell growth at 80 uM by sulforhodamine B assay relative to control; assay type: functional; settings: read-out: Activity; procedure, shortened: as §1
Mus musculus = assay: Acute toxicity in athymic nude mouse assessed as mortality at 25 mg/kg, […]; assay type: organism-based; parameters: dose 25 mg/kg, route intraperitoneal; settings: in vivo, ip, 576 h
EKVX [8] = assay: Cytotoxicity against human EKVX cells assessed as cell growth at 80 nM by sulforhodamine B assay relative to control; assay type: functional; settings: read-out: Activity
MDA-MB-435 [9] = assay: Cytotoxicity against human MDA-MB-435 cells assessed as cell growth at 8 nM by sulforhodamine B assay relative to control; assay type: functional; settings: read-out: Activity
NCI/ADR-RES = assay: Cytotoxicity against human NCI/ADR-RES cells assessed as cell growth at 8 nM by sulforhodamine B assay relative to control; assay type: functional; settings: read-out: Activity
786-0 [10] = assay: Cytotoxicity against human 786-0 cells assessed as cell growth at 80 nM by sulforhodamine B assay relative to control; assay type: functional; settings: read-out: Activity; procedure, shortened: as §1
IGROV-1 [11] = assay: Cytotoxicity against human IGROV1 cells assessed as cell growth at 800 nM by sulforhodamine B assay relative to control; assay type: functional; settings: read-out: Activity
NCI-H522 = assay: Cytotoxicity against human NCI-H522 cells assessed as cell growth at 8 uM by sulforhodamine B assay relative to control; assay type: functional; settings: read-out: Activity
HCC 2998 = assay: Cytotoxicity against human HCC2998 cells assessed as cell growth at 80 uM by sulforhodamine B assay relative to control; assay type: functional; settings: read-out: Activity
MCF7 [12] = assay: Cytotoxicity against human MCF7 cells assessed as cell growth at 800 nM by sulforhodamine B assay relative to control; assay type: functional; settings: read-out: Activity
OVCAR-4 = assay: Cytotoxicity against human OVCAR4 cells assessed as cell growth at 80 uM by sulforhodamine B assay relative to control; assay type: functional; settings: read-out: Activity
ACHN = assay: Cytotoxicity against human ACHN cells assessed as cell growth at 8 nM by sulforhodamine B assay relative to control; assay type: functional; settings: read-out: Activity; procedure, shortened: as §1
Pseudomonas aeruginosa = assay: Antimicrobial activity against Pseudomonas aeruginosa ATCC 27853 by CLSI method; assay type: functional, organism-based
SNB-19 = assay: Cytotoxicity against human SNB19 cells assessed as cell growth at 80 nM by sulforhodamine B assay relative to control; assay type: functional; settings: read-out: Activity
SW-620 [13] = assay: Cytotoxicity against human SW620 cells assessed as cell growth at 8 uM by sulforhodamine B assay relative to control; assay type: functional; settings: read-out: Activity
Hs-578T = assay: Cytotoxicity against human Hs578T cells assessed as cell growth at 80 uM by sulforhodamine B assay relative to control; assay type: functional; settings: read-out: Activity
NCI-H322M [14] = assay: Cytotoxicity against human NCI-H322M cells assessed as cell growth at 8 nM by sulforhodamine B assay relative to control; assay type: functional; settings: read-out: Activity
SF-539 [15] = assay: Cytotoxicity against human SF539 cells assessed as cell growth at 800 nM by sulforhodamine B assay relative to control; assay type: functional; settings: read-out: Activity
MDA-MB-435 [16] = assay: Cytotoxicity against human MDA-MB-435 cells assessed as cell growth at 80 nM by sulforhodamine B assay relative to control; assay type: functional; settings: read-out: Activity
TK-10 [17] = assay: Cytotoxicity against human TK10 cells assessed as cell growth at 800 nM by sulforhodamine B assay relative to control; assay type: functional; settings: read-out: Activity
UACC-257 = assay: Cytotoxicity against human UACC257 cells by sulforhodamine B assay; assay type: functional; procedure, shortened: as §2
EKVX [18] = assay: Cytotoxicity against human EKVX cells assessed as cell growth at 8 nM by sulforhodamine B assay relative to control; assay type: functional; settings: read-out: Activity
786-0 [19] = assay: Cytotoxicity against human 786-0 cells assessed as cell growth at 80 uM by sulforhodamine B assay relative to control; assay type: functional; settings: read-out: Activity; procedure, shortened: as §1

`C/C=C1\NC(=O)[C@H](Cc2ccccc2)NC(=O)[C@@H](C(C)C)NC(=O)[C@@H]([C@@H](C)CC)NC(=O)[C@H](NC(=O)[C@H](NC(=O)[C@H](CCCNCc2ccc(N3CCOCC3)cc2)NC(=O)[C@H]2CCCN2C(=O)[C@H](NC(=O)[C@@H](NC(=O)[C@@H](NC(=O)[C@H](NC(=O)CCCC(C)C)C(C)C)[C@@H](C)O)C(C)C)C(C)C)[C@@H](C)CC)[C@@H](C)OC(=O)[C@H](C(C)C)NC1=O` gave a growth at 8 µM (SF-539 [1]) of -89%, a growth at 0.08 µM (SW-620 [2]) of 99% and a growth at 8 µM (RPMI-8226) of -68%. For the same compound, the growth at 80 µM (UO-31) was -28%, the growth at 0.08 µM (MCF7 [3]) was 107% and the growth at 8 µM (EKVX [4]) was -76%. For the same compound, the GI50 (A549; read-out: GI50) was 175 nM, the GI50 (A549; read-out: pGI50 (converted)) was 174 nM and the growth at 0.008 µM (TK-10 [5]) was 118%. The growth at 0.008 µM (Malme-3M) was 100%, the growth at 0.08 µM (NCI-H322M [6]) was 92% and the growth at 0.008 µM (HCT-116) was 102%. It also gave a growth at 0.8 µM (OVCAR-8) of 96%, a growth at 0.08 µM (NCI-H226) of 107% and a GI50 (MOLT-4) of 20400 nM. The LC50 (MOLT-4) was > 75900 nM, the TGI (MOLT-4; read-out: pTGI) was > 75900 nM and the growth at 0.008 µM (SNB-75) was 110%. The GI50 (SF-268) was 1450 nM, the growth at 8 µM (IGROV-1 [7]) was -75% and the growth at 0.8 µM (HL-60(TB)) was 93%. The growth at 80 µM (A498) was -91%, the Activity (Mus musculus) was “Toxic” and the growth at 0.08 µM (EKVX [8]) was 98%. For the same compound, the growth at 0.008 µM (MDA-MB-435 [9]) was 103%, the growth at 0.008 µM (NCI/ADR-RES) was 104% and the growth at 0.08 µM (786-0 [10]) was 93%. It also gave a growth at 0.8 µM (IGROV-1 [11]) of 55%, a growth at 8 µM (NCI-H522) of 40% and a growth at 80 µM (HCC 2998) of -69%. It also gave a growth at 0.8 µM (MCF7 [12]) of 91%, a growth at 80 µM (OVCAR-4) of -15% and a growth at 0.008 µM (ACHN) of 100%. For the same compound, the Activity (Pseudomonas aeruginosa) was “inactive”, the growth at 0.08 µM (SNB-19) was 102% and the growth at 8 µM (SW-620 [13]) was -98%. The growth at 80 µM (Hs-578T) was -40%, the growth at 0.008 µM (NCI-H322M [14]) was 109% and the growth at 0.8 µM (SF-539 [15]) was 93%. It also gave a growth at 0.08 µM (MDA-MB-435 [16]) of 99%, a growth at 0.8 µM (TK-10 [17]) of 104% and a GI50 (UACC-257; read-out: GI50) of 1340 nM. It also gave a TGI (UACC-257; read-out: TGI) of 2650 nM, a GI50 (UACC-257; read-out: pGI50 (converted)) of 1350 nM and a TGI (UACC-257; read-out: pTGI (converted)) of 2630 nM. It also gave a growth at 0.008 µM (EKVX [18]) of 102% and a growth at 80 µM (786-0 [19]) of -66%.
